Source: PubChem (Broad Institute)
E-sel inducer – E-selectin induction on HUVECs; P16581; HUVEC E-selectin immunofluorescence imaging; normalized: neutral wells 0, TNF-alpha wells 100; activation, % at 7.58 µM; 260,000 compounds, 0.37% hits; AID 686992;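 active = mean E-selectin-positive cell signal at least 10% of the positive control, reached in at least 60% of replicates, without over 20% cell loss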
Target sequence (P16581 whole entry, looked up): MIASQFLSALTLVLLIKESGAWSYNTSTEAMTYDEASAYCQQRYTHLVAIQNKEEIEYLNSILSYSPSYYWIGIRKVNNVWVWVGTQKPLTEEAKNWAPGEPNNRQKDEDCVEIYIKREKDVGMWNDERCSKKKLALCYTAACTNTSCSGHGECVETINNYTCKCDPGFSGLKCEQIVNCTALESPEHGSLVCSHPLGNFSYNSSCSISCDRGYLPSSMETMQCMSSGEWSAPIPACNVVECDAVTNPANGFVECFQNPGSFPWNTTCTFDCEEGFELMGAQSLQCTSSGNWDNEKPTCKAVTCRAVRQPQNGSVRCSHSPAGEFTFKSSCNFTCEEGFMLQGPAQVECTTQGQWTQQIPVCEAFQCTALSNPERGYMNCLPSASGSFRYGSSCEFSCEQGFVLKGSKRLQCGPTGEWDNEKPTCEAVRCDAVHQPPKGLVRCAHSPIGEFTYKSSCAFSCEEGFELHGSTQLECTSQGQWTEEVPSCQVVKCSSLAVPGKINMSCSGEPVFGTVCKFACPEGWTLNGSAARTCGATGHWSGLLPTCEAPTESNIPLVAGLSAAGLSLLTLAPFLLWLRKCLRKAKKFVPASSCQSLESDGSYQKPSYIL
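Read-out: % PE-positive cells | Test system: HUVEC | Doses: One compound dose added by pin transfer | Buffer or medium: EGM-2 over gelatin coat | Signal: Immunofluorescence imaging | Benchmarks: TNF-alpha, DMSO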
FGF22 binding – shifts melting point of recombinant human FGF22. Q9HCT0. recombinant FGF22 thermal shift, SYPRO orange fluorescence; percent of sucrose octasulfate shift, DMSO zero. activity (Tm shift, normalised), % at 9.99 µM. 340,000 compounds, 1.5% hits. AID 651658;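 active = mean Tm shift, scaled 0 neutral to 100 positive control, at about 1.3% or above, every replicate too, limit read from the data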
S100A4 MyoIIA – S100A4-myosin IIA interaction inhibition; P26447; S100A4/TAMRA-MyoIIA peptide fluorescence polarization; inhibition, % at 10.7 µM; 360,000 compounds, 0.14% hits; AID 652163;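 active = mean inhibition of at least 70% across replicates, with every replicate also reaching that level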
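Material: human S100A4 monomer with TAMRA-labelled myosin IIA peptide; buffer or medium: HEPES pH 7.2 with CaCl2, KCl, NaCl, DTT, Triton; compound dosing: one concentration per compound; schedule: 5 min incubation before reading; benchmarks: neutral control DMSO, positive control TFP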
SIRT5 block – inhibitors of human sirtuin-5 desuccinylase; 330,000 compounds, 1.1% hits; Purified SirT5, succinyl-peptide AMC, trypsin-coupled fluorescence; Q9NXA8; AID 652115; inhibition, % at 15 µM; in the data active = inhibition above about 15%
miR122 inh – miR-122 inhibition in Huh7 cells. Huh7 miR-122 Renilla luciferase sensor, 48 h; neutral wells = 0, positive control = 100. 340,000 compounds, 0.3% hits. activation (reporter increase), % at 12.5 µM;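 active = mean replicate activation score at least 90 and every replicate individually at or above 90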;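 also: higher luciferase means less miR-122 activity so hits act as miR-122 inhibitors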
* marks the source's active call; other numbers are inactive results; / = no result shown; ! = not active in a repeat; [ ] = dose if it differs, or a comment. Sampled rows, rich in hits. Any-hit rate of the full collection: about 2.5%.

SMILES	E-sel inducer	FGF22 binding	S100A4 MyoIIA	SIRT5 block	miR122 inh
COc1ccc(OC)c(S(=O)(=O)Nc2ccc(F)cc2)c1	/	0	2	-2	78
O=C(O)Cc1cc(=O)[nH]n(-c2ccccc2)c1=O	0	0	2	-5	-5
COc1ccc(NC(=O)Nc2ccc3c(c2)C(=O)N([C@H](C)CO)C[C@H](C)[C@@H](CN(C)Cc2ccncc2)O3)cc1	170*	0	2	-3	-1[16.7 µM]
O=C(O)c1ccccc1-c1ccc(C=c2sc3nc4cc(Br)cnc4n3c2=O)o1	1	0	-1	30*	0
CN(C)C(=O)C[C@@H]1CC[C@@H]2[C@@H](COc3ccc(NS(=O)(=O)c4cccc(F)c4)cc3C(=O)N2C)O1	0	0	9	-3	10[16.7 µM]
O=C(Nc1cc(C(F)(F)F)cc(C(F)(F)F)c1)Nc1cnn(-c2ccc([N+](=O)[O-])cc2)c1C(F)(F)F	74*	0	7	/	0
Cc1noc(C)c1S(=O)(=O)Nc1ccc2c(c1)C(=O)N([C@H](C)CO)C[C@@H](C)[C@H](CN(C)Cc1ccc(C(F)(F)F)cc1)OCCCC[C@@H](C)O2	0	0	-3	24*	-9[16.7 µM]
COc1cccc(S(=O)(=O)Nc2ccc3c(c2)OC[C@@H](C)N(Cc2cc(F)ccc2F)C[C@@H](C)[C@H](OC)CN(C)C3=O)c1	0	0	5	20*	-10[16.7 µM]
O=C(CN1CCCC1)Nc1ccc(F)cc1	/	43*	1	-1	-8
C[C@H]1CN([C@@H](C)CO)C(=O)c2cccc(NS(=O)(=O)c3ccc(F)cc3)c2O[C@@H]1CN(C)Cc1ccc(Oc2ccccc2)cc1	1	/	/	/	6[16.7 µM]
CC(=O)Nc1ccc(Nc2nc(Cl)nc(Nc3ccc(NC(C)=O)cc3)n2)cc1	/	44*	-2	-1	/
COc1ccc(S(=O)(=O)Nc2ccc3c(c2)CC(=O)N([C@@H](C)CO)C[C@H](C)[C@H](CN(C)Cc2ccc4c(c2)OCO4)O3)cc1	0	0	-3	4	30[16.7 µM]
COc1cccc(S(=O)(=O)N(C)C[C@H]2OCc3ccccc3-c3ccccc3C(=O)N([C@@H](C)CO)C[C@H]2C)c1	-3	0	-2	1	/
C[C@@H](NC(=O)C[C@@H]1CC[C@@H](NC(=O)C2CCC2)[C@@H](CO)O1)c1ccccc1	0	0	-7	1	/
O=S(=O)(NC[C@@H]1CC[C@H]2[C@H](CN2Cc2cccc(-c3ccccn3)c2)O1)c1ccccc1	/	/	13	18*	/
C[C@@H]1CN([C@@H](C)CO)C(=O)c2cccc(NC(=O)Nc3ccc(F)cc3)c2O[C@@H]1CN(C)Cc1ccncc1	65*	0	3	1	-3[16.7 µM]
COCC(=O)N1[C@H](CO)[C@@H](c2ccccc2)[C@H]1CNC(=O)c1ccccn1	0	0	2	7	-50[16.7 µM]
Cc1ccc(S(=O)(=O)N(C)C[C@H]2Oc3ccc(NC(=O)CCN4CCOCC4)cc3CC(=O)N([C@H](C)CO)C[C@H]2C)cc1	0	0	-4	-3	-5[16.7 µM]
C[C@@H]1CN([C@@H](C)CO)C(=O)c2cc(NC(=O)CCCCCC(=O)Nc3ccccc3N)ccc2O[C@H]1CN(C)Cc1ccccc1	0	0	-49	21*	/
CCN(CC)c1ccc(N)cc1S(=O)(=O)Nc1ccc(OC)cc1	-2	0	-2	/	107*
C[C@@H]1CCCCO[C@H](CN(C)S(=O)(=O)c2ccc(F)cc2)[C@@H](C)CN([C@@H](C)CO)C(=O)c2cc(NS(=O)(=O)c3ccccc3)ccc2O1	0	0	-5	17*	-4[16.7 µM]
O=S(=O)(c1ccc(F)cc1)N1CCCCN2[C@H](CO)[C@H](c3ccc(C#CC4CCCC4)cc3)[C@@H]2C1	/	0	2	23*	-25[16.7 µM]
NS(=O)(=O)c1ccc(NC(=O)C(Sc2ccccc2)c2ccccc2)cc1 (stereo not given)	/	1.4*	-2	-2	-4
C[C@@H]1CN([C@@H](C)CO)C(=O)Cc2cc(NS(=O)(=O)c3ccc(F)cc3)ccc2O[C@H]1CN(C)S(=O)(=O)c1ccc(Cl)cc1	34*	0	/	/	4[16.7 µM]
C[C@@H]1CN([C@H](C)CO)C(=O)Cc2cc(NC(=O)Nc3ccc4c(c3)OCO4)ccc2O[C@H]1CN(C)C(=O)NC1CCCCC1	0	0	1	-4	2[16.7 µM]
O=C(C1CCC1)N1CC2(C1)[C@H](c1ccccc1)[C@H](CO)N2Cc1ccc(Cl)cc1	0	/	5	0	/
CO[C@@H](CN(C)CC1CCOCC1)[C@H](C)CN(C(=O)Nc1ccc(F)cc1)[C@H](C)CO	0	0	-2	16*	/
